Reference: ChEMBL document CHEMBL4725346, “Syntheses and Evaluation of New Bisacridine Derivatives for Dual Binding of G-Quadruplex and i-Motif in Regulating Oncogene c-myc Expression” (J Med Chem, 2020)
Calls of active or inactive are those of the source. No cut-off for these calls is given here.

Columns and labels:
HCT-116 = assay: Antiproliferative activity against human HCT-116 cells after 48 hrs by MTT assay; assay type: functional, cell-based; conditions: HCT-116, 48 h
Procedure, shortened: (§1)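 Cells seeded at 5.0×10^3 per well, pre-incubated 12 h at 37 °C, 5% CO2, then exposed to compounds for 48 h; DMSO-only control. MTT (2.5 mg/mL) added for 4 h, formazan dissolved in DMSO, absorbance at 570 nm. Each dose tested in triplicate; IC50 from percentage survival relative to negative control.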

[1] = Stabilization of 5'-FAM/3'-TAMRA labeled c-myc promoter i-motif DNA FPy33T (unknown origin) assessed as change in melting temperature at 1 uM by FRET assay (reference value: 53.2 degreeC)
Procedure, shortened: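 FRET melting of dual FAM/TAMRA-labelled FPy33T annealed in 1× BPES (30 mM potassium phosphate, 1 mM EDTA, 100 mM KCl), pH 5.5. Final 0.2 µM DNA with or without ligand. Excitation 470 nm, emission 530 nm, read every 1 °C over 37–99 °C. ΔTm taken against DNA alone.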

Quadruplex DNA [2] = assay: Stabilization of 5'-FAM/3'-TAMRA labeled c-myc promoter G-quadruplex DNA FPu22T (unknown origin) assessed as change in melting temperature at 1 uM by FRET assay (reference value: 66.5 degreeC); assay type: nucleic-acid assay
Procedure, shortened: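 FRET melting of dual FAM/TAMRA-labelled FPu22T annealed in 10 mM Tris-HCl pH 7.4 with KCl. Final 0.2 µM DNA with or without ligand. Excitation 470 nm, emission 530 nm, read every 1 °C over 37–99 °C on a real-time PCR cycler. ΔTm = Tm(DNA+ligand) − Tm(DNA).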

SiHa = assay: Antiproliferative activity against human SiHa cells after 48 hrs by MTT assay; assay type: functional, cell-based; procedure, shortened: as §1
HeLa = assay: Antiproliferative activity against human Hela cells after 48 hrs by MTT assay; assay type: functional, cell-based; procedure, shortened: as §1
[3] = Stabilization of 5'-FAM/3'-TAMRA labeled hairpin DNA F10T (unknown origin) assessed as change in melting temperature at 1 uM by FRET assay (reference value: 59.1 degreeC)
A549 = assay: Antiproliferative activity against human A549 cells after 48 hrs by MTT assay; assay type: functional, cell-based; conditions: A549, 48 h; procedure, shortened: as §1
ssDNA = assay: Binding affinity to 5'-biotin labeled single-stranded DNA Py33 (unknown origin) by surface plasmon resonance method; assay type: nucleic-acid assay
Quadruplex DNA [4] = assay: Binding affinity to 5'-biotin labeled c-myc promoter G-quadruplex DNA Pu27 (unknown origin) by surface plasmon resonance method; assay type: nucleic-acid assay
Procedure, shortened: (§2)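 SPR: 5'-biotin DNA diluted to 1 μM and captured (1000 RU) on a sensor chip, with a blank cell as reference. Running buffers: Py33 in 20 mM MES pH 5.8, 100 mM KCl, 0.05% Tween-20; Pu27 and duplex in 50 mM Tris-HCl pH 7.4, 100 mM KCl. Six ligand concentrations serially diluted from DMSO stock. Association 260 s, dissociation 300 s at 25 °C; NaOH regeneration; blank sensorgrams subtracted.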

U2OS = assay: Antiproliferative activity against human U2OS cells after 48 hrs by MTT assay; assay type: functional, cell-based; procedure, shortened: as §1
[5] = Binding affinity to 5'-biotin labeled c-myc promoter i-motif DNA Py33 (unknown origin) by surface plasmon resonance method; procedure, shortened: as §2
A-375 = assay: Antiproliferative activity against human A-375 cells after 48 hrs by MTT assay; assay type: functional, cell-based; conditions: A-375, 48 h; procedure, shortened: as §1
Huh-7 = assay: Antiproliferative activity against human Huh-7 cells after 48 hrs by MTT assay; assay type: functional, cell-based; conditions: Huh-7, 48 h; procedure, shortened: as §1
dsDNA = assay: Binding affinity to 5'-biotin labeled duplex DNA (unknown origin) by surface plasmon resonance method; assay type: nucleic-acid assay; procedure, shortened: as §2
[6] = Stabilization of c-myc promoter i-motif DNA Py33 (unknown origin) assessed as reduction in appearance of random coil confirmation at pH 5.5 by CD spectroscopy
Procedure, shortened: (§3)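 Py33 at 1 µM in 1× BPES pH 5.5 (pH 6.8 random-coil reference), with or without ligand. Annealed at 95 °C for 5 min, cooled, kept at 4 °C overnight. CD spectra in a 4 mm cuvette over 230–350 nm, three scans averaged, buffer-corrected; peaks followed at 288 and 260 nm.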

[7] = Stabilization of c-myc promoter i-motif DNA Py33 (unknown origin) assessed as decrease in positive peak intensity at pH 5.5 measured at 288 nanometer by CD spectroscopy; procedure, shortened: as §3
[8] = Stabilization of c-myc promoter i-motif DNA Py33 (unknown origin) assessed as decrease in negative peak intensity at pH 5.5 measured at 260 nanometer by CD spectroscopy; procedure, shortened: as §3
Quadruplex DNA [9] = assay: Stabilization of c-myc promoter G-quadruplex DNA Pu27 (unknown origin) in pH 7.4 Tris-HCl buffer by CD spectroscopy; assay type: nucleic-acid assay
Procedure, shortened: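 Pu27 at 1 µM in 10 mM Tris-HCl pH 7.4, with or without ligand. Annealed at 95 °C for 5 min, cooled to room temperature, stored at 4 °C overnight. CD spectra taken in a 4 mm cuvette over 230–350 nm, three scans averaged, smoothed and buffer-baseline corrected.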

[10] = Drug uptake in human SiHa cells; assay type: ADME, cell-based

| IC50 (HCT-116) [µM] | ΔTm [1] [°C] | ΔTm (Quadruplex DNA [2]) [°C] | IC50 (HeLa) [µM] | ΔTm [3] [°C] | IC50 (A549) [µM] | Kd (ssDNA) [µM] | Kd (Quadruplex DNA [4]) [µM] | IC50 (U2OS) [µM] | Kd [5] [µM] | IC50 (A-375) [µM] | IC50 (Huh-7) [µM] | Kd (dsDNA) [µM] | Activity [6] | Activity [7] | Activity [8] | Activity (Quadruplex DNA [9]) | Drug uptake [10] | Structure (SMILES) | IC50 (SiHa) [µM] |
| --- | --- | --- | --- | --- | --- | --- | --- | --- | --- | --- | --- | --- | --- | --- | --- | --- | --- | --- | --- |
| 2.47 | 4.5 | 15.6 | 0.85 | 3.8 | 0.52 | 13.9 | 5.5 | 0.44 | 10.5 | 0.13 | 0.27 | 22.2 |  |  |  |  |  | Cc1ccc2nc3ccc(C)cc3c(NCCCN(C)CCCNc3c4cc(C)ccc4nc4ccc(C)cc34)c2c1 | 0.37 |
|  | 1.2 | 10 |  | 1.7 |  |  | 14.3 |  | 25.1 |  |  |  |  |  |  |  |  | Cc1ccc2nc3ccccc3c(NCCCCCCNc3c4ccccc4nc4ccc(C)cc34)c2c1 |  |
|  | 2 | 8.6 |  | 4.8 |  |  | 2.9 |  | 3.8 |  |  | 11.8 |  |  |  |  |  | COC(=O)c1ccc2nc3ccc(C)cc3c(NCCCNCCNCCCNc3c4cc(C)ccc4nc4ccc(C(=O)OC)cc34)c2c1 |  |
| 0.19 | 7.3 | 7.7 | 0.34 | 10.8 | 0.35 |  | 18.3 | 0.13 | 9.1 | 0.12 | 0.8 | 8.1 |  |  |  |  |  | CN(CCCNc1c2ccccc2nc2ccccc12)CCCNc1c2ccccc2nc2ccccc12 | 2.51 |
|  | 10.1 | 16.8 |  | 2.7 |  | 4.7 | 1.1 |  | 12.4 |  |  |  |  |  |  |  |  | Cc1ccc2nc3ccc(C)cc3c(NCCCCCCNc3c4cc(C)ccc4nc4ccc(C)cc34)c2c1 |  |
|  | 0.6 | 8.8 |  | 9.3 |  | 14.7 | 11.6 |  |  |  |  | 7.4 |  |  |  |  |  | c1ccc2c(NCCCCCCCNc3c4ccccc4nc4ccccc34)c3ccccc3nc2c1 |  |
| 0.69 | 11.8 | 12.5 | 0.27 | 9.8 | 0.28 |  | 13.8 | 0.38 | 3.8 | 0.43 | 0.19 | 6 | Active | Active | Active |  |  | c1ccc2c(NCCCNCCNCCCNc3c4ccccc4nc4ccccc34)c3ccccc3nc2c1 | 2 |
|  | 1 | 14.3 |  | 2.5 |  | 2.9 | 1.4 |  | 10.3 |  |  | 12.5 |  |  |  | Active |  | COC(=O)c1ccc2nc3ccc(C)cc3c(NCCOCCOCCNc3c4cc(C)ccc4nc4ccc(C(=O)OC)cc34)c2c1 |  |
| 2.06 | 9.1 | 10.4 | 1.47 | 0.8 | 0.47 | 6.8 | 2.9 | 0.55 | 16 | 1.92 | 2.68 |  |  |  |  |  |  | Cc1ccc2nc3ccc(C)cc3c(NCCCCNc3c4cc(C)ccc4nc4ccc(C)cc34)c2c1 | 3.7 |
| 0.95 | 1 | 11 | 0.66 | 2.7 | 0.72 | 23.7 | 7.3 | 1.33 |  | 0.51 | 2.81 | 33.6 |  |  |  |  |  | Cc1ccc2nc3ccc(C)cc3c(NCCCCCNc3c4cc(C)ccc4nc4ccc(C)cc34)c2c1 | 1.66 |
| 1.95 | 6.4 | 12.1 | 0.37 | 6.2 | 1.16 | 8.91 | 6.9 | 2.04 | 10.7 | 0.23 | 0.19 | 16.4 |  |  |  |  |  | Cc1ccc2nc3ccccc3c(NCCCN(C)CCCNc3c4ccccc4nc4ccc(C)cc34)c2c1 | 0.49 |
|  | 3.4 | 15.3 |  | 3.6 |  |  | 10.3 |  |  |  |  | 24.8 |  |  |  |  |  | Cc1ccc2nc3ccccc3c(NCCCCCCCNc3c4ccccc4nc4ccc(C)cc34)c2c1 |  |
| 0.86 | 0.1 | 14.3 | 0.32 | 3 | 0.81 | 21.6 | 5.1 | 2.16 | 13 | 1.88 | 2.14 | 33.2 |  |  |  | Active |  | Cc1ccc2nc3ccccc3c(NCCOCCOCCNc3c4ccccc4nc4ccc(C)cc34)c2c1 | 2.77 |
| 1.68 | 0.2 | 11.4 | 1.65 | 1.9 | 0.83 | 26.1 | 16.3 | 1.42 | 14.5 | 1.83 | 3.67 |  |  |  |  |  |  | Cc1ccc2nc3ccccc3c(NCCCCCNc3c4ccccc4nc4ccc(C)cc34)c2c1 | 2.52 |
| 0.91 | 0.4 | 13.9 | 1.36 | 2 | 0.32 |  | 1.6 | 0.79 |  | 0.92 | 3.29 |  |  |  |  |  |  | Cc1ccc2nc3ccccc3c(NCCCCNc3c4ccccc4nc4ccc(C)cc34)c2c1 | 2.44 |
| 0.51 | 0.1 | 10.6 | 0.24 | 3.4 | 1.14 |  | 9.3 | 0.33 | 16 | 0.22 | 0.87 | 5.8 |  |  |  | Active |  | c1ccc2c(NCCOCCOCCNc3c4ccccc4nc4ccccc34)c3ccccc3nc2c1 | 2.26 |
| 3.51 | 1.3 | 14 | 2.62 | 2.2 | 1.73 | 13.7 | 4.3 | 1.6 |  | 2.05 | 5.56 | 10.1 |  |  |  |  |  | c1ccc2c(NCCCNc3c4ccccc4nc4ccccc34)c3ccccc3nc2c1 | 3.06 |
|  | 27.4 | 8.3 |  | 2.2 |  |  | 3.7 |  | 8.5 |  |  | 17.4 | Active | Active | Active |  | Not Active | Cc1ccc2nc3ccc(C(=O)NCCCN(C)C)cc3c(NCCOCCOCCNc3c4cc(C)ccc4nc4ccc(C(=O)NCCCN(C)C)cc34)c2c1 |  |
|  | 1.4 | 15.7 |  | 1.8 |  | 8.8 | 6.1 |  |  |  |  | 10.7 |  |  |  |  |  | Cc1ccc2nc3ccc(C)cc3c(NCCCCCCCNc3c4cc(C)ccc4nc4ccc(C)cc34)c2c1 |  |
| 6.25 | 2.4 | 14.1 | 1.36 | 0.7 | 1.71 |  | 9.2 | 2.94 |  | 2.48 | 6.2 | 35.4 |  |  |  |  |  | Cc1ccc2nc3ccc(C)cc3c(NCCCNc3c4cc(C)ccc4nc4ccc(C)cc34)c2c1 | 3.82 |
